Screening data from PubChem.
PMI act: activators of human PMI, primary screen, biochemical, fluorescence intensity, near-Km mannose 6-phosphate | Mannose-6-phosphate isomerase (Homo sapiens), P34949 | purified human PMI, coupled resazurin fluorescence, 20 min; active compounds read high; 1 = vehicle control, 0 substrate-free wells | activation factor at 20 µM | actives 0.005% (n = 190,000) | AID 1214, 2008;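 active = activation factor of 2 or more at 20 µM, relative to plate controls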
Target sequence (P34949 whole entry, looked up): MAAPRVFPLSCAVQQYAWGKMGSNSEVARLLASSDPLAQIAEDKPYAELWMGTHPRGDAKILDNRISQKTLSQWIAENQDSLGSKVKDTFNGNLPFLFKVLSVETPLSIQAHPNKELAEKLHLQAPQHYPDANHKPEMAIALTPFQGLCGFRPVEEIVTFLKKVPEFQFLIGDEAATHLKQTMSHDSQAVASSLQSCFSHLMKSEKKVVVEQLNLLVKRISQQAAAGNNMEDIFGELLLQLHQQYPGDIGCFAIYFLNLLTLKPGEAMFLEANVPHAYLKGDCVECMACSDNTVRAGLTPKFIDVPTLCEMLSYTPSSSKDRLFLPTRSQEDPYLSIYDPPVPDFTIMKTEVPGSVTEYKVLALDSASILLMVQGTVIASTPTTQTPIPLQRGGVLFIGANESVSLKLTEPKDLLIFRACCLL
L major viab: Leishmania major promastigote growth inhibition, primary screen. inhibition, % at 10 µM. Leishmania major promastigotes, resazurin fluorescence viability. AID 1063, 2008. actives 9% (n = 200,000); in the data active = inhibition above about 50%;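 also: promastigotes grown with compound for 44 hours at 28 °C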
PMI act satM6P: human PMI activators, high substrate, primary screen, biochemical, fluorescence intensity, near-saturating mannose 6-phosphate; Mannose-6-phosphate isomerase (Homo sapiens), P34949; coupled PMI enzyme assay, resazurin fluorescence, 20 min; active compounds read high; 1 = untreated enzyme, 0 = substrate-free blank; activation factor at 20 µM; actives 0.34% (n = 190,000); AID 1216, 2008;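 active = activation factor of 2 or more at 20 µM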
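Material: human phosphomannose isomerase with PGI, G6PDH, diaphorase coupling enzymes. Quantity: 15 ng/mL PMI. Medium: HEPES pH 7.4 buffer with MgCl2 and Tween-20. Reagent: Near-saturating mannose-6-phosphate, 1.0 mM. Compound: 20 µM single dose. Times: enzyme reaction with compound 20 min at room temperature. Detection: resorufin fluorescence at Ex 544/Em 590 nm.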
m-calpain inh: inhibitors of pig calpain II, primary screen, biochemical, fluorogenic peptide substrate, 1536-well; purified calpain II, 30 min; AID 1236, 2008; actives 0.37% (n = 220,000); inhibition, % at 16 µM;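 active = inhibition above about 50%, limit read from the data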
Rad51 HR inh: human RAD51 strand exchange inhibitors, primary screen, biochemical, fluorescence; hRad51 DNA strand exchange, fluorescence dequenching; inhibition, % at 10 µM; actives 0.085% (n = 200,000); AID 1385, 2008;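 active = inhibition above 40% at the single screening dose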;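 also: 0% = DMSO control wells and 100% = blanks with heterologous ssDNA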
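Test system: preformed human Rad51 ssDNA filaments. Compound dosing: single dose, 10 µM final compound. Incubation: filaments 15 min 37 °C, then compound 30 min. Technique: FRET fluorescence dequenching, excitation 485 nm, emission 520 nm. Read-out basis: percent inhibition from fluorescence, normalised to plate control and blank means. Benchmarks: plate controls and plate blanks.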
WT yeast gro inh: growth inhibition of WT strain, primary screen, mitochondrial fusion inhibitor project, WT and mutant strains, chemical genetic. mitochondrial fusion phenotypic screen. inhibition, % at 10 µM. actives 2.1% (n = 190,000); in the data active = inhibition above about 58%; tested in S. cerevisiae
Active calls of the source: *; i = inactive; x = no result shown. Rows were chosen to be rich in hits. Some 9.8% of all compounds tested hit in one or more screens of this group.

SMILES	PMI act	L major viab	PMI act satM6P	m-calpain inh	Rad51 HR inh	WT yeast gro inh
COc1ccc(NCc2ccc([N+](=O)[O-])s2)cc1	1.3	73.3*	1.6	-5.0	12.0	-3.6
O=C(CCN1CCOCC1)NNC(=S)NC(=O)c1ccccc1	0.7	-8.9	1	8.3	-0.2	-0.6
O=S(=O)(Cc1ccccc1)N1CCN(C2Cc3ccccc3C2)CC1	0.9	52.4*	0.9	-4.2	-5.2	5.8
CCc1cccc(OCCCCNCCO)c1	1	91.3*	1.1	27.9	8.0	14.7
O=C(NC(C(=O)N/N=C/c1ccccc1)c1n[nH]c(=O)c2ccccc12)c1ccccc1 (stereo not drawn)	0.9	10.4	0.9	-53.8	x	-10.4
O=C(NCc1ccncc1)Nc1ccccc1F	1	-2.8	1	12.2	-2.0	-19.6
COCCOC(=O)c1c(C)oc2ccc(NS(=O)(=O)c3ccccc3)cc12	0.8	7.9	0.9	-29.8	-0.4	22.4
O=C(CCCN1CCC(c2ccccc2)C1)c1ccc2c(c1)OCCO2 (stereo not drawn)	1.2	94.7*	1	-16.5	3.4	14.3
C=C(C)CCOC(=O)C(CC(=O)O)NCc1ccco1 (stereo not drawn)	x	x	x	20.5	8.1	x
COc1ccccc1N(C)S(=O)(=O)c1ccc(Cl)c(C(=O)NC2=NCCS2)c1	0.8	57.0*	0.9	21.0	0.8	7.7
CCc1cc(=O)oc2c(C)c(OCC(=O)N3CCCc4ccccc43)ccc12	1	89.2*	1	30.5	-6.6	-4.5
O=C(Nc1cccc(Cl)c1N1CCCC1)c1ccc(Br)o1	0.8	-2.8	0.9	13.9	-2.9	67.8*
C=CCSC1=N/C(=C/c2ccsc2)C(=O)N1c1ccccc1	0.8	3.0	0.9	8.0	-18.0	17.5
C[n+]1ccccc1N1CCN(c2ccccc2Cl)CC1	0.8	48.4	0.9	-10.3	-1.9	12.4
CC1=C(C(=O)OCCNC(=O)c2ccccc2O)C(c2ccccc2[N+](=O)[O-])C(C(=O)OCC2CCCO2)=C(C)N1 (stereo not drawn)	0.9	92.9*	0.9	3.4	x	2.6
c1ccc2c(c1)oc1c(N3CCN(Cc4ccc5c(c4)OCO5)CC3)ncnc12	0.9	94.5*	0.9	6.5	1.6	75.6*
CCN(CC)c1ccc(/C=N/NC(=O)Cc2cccs2)c(O)c1	0.9	98.2*	0.8	2.0	11.2	-24.2
CCc1ccc(NC(=O)c2ccc3c(c2)C(=O)N(CCOC)C3Nc2ccc(CC)cc2)cc1 (stereo not drawn)	1.1	0.5	1	-30.2	1.2	-11.4
Cn1c(N2CCOCC2)c(/C=N/O)c2ccccc21	0.9	3.0	0.8	-17.6	-3.9	-7.2
CC1CCCC(NC(=O)c2cn(C)c3ccc(S(=O)(=O)N4CCCC4)cc3c2=O)C1C (stereo not drawn)	0.9	62.9*	0.9	-27.7	x	-15.7
COc1ccc(C(=O)CCN2CCc3cc(OC)c(OC)cc3C2)cc1	0.9	67.4*	0.9	-5.8	-42.7	-13.5
CCc1ccccc1OCCCCCNCCO	0.9	92.5*	1	-27.6	6.2	17.9
Cc1cccc(-n2c(C)cc(/C=N/NC(=O)c3cccc([N+](=O)[O-])c3C)c2C)c1	0.8	63.7*	0.9	-305.7	3.2	13.8
Cc1cccc(NC(=O)c2cc(NC(=O)C3CCCCC3C(=O)O)ccc2Cl)n1 (stereo not drawn)	0.9	3.3	1	-12.1	14.8	-0.1
COc1ccc(N(C)S(=O)(=O)c2cccc(C(=O)OCC(=O)NCc3ccccc3OC)c2)cc1	x	x	x	43.0	14.3	x
SMILES	PMI act	L major viab	PMI act satM6P	m-calpain inh	Rad51 HR inh	WT yeast gro inh
O=C(O)CCC(=O)Nc1ccccc1C(=O)NCCc1ccccc1	0.9	55.5*	1	-6.3	-3.9	-14.5
CC(/C=C/c1ccco1)=N\NC(=O)COc1ccc(C)c(C)c1	1.2	-0.6	1.1	-34.3	-4.1	7.9
Cc1cnc(C(=O)OCC(=O)N2c3ccccc3NC(=O)C2(C)C)cn1	1.1	7.5	1	-0.4	-2.5	-28.5
COc1ccc(Nc2nc(-c3cccs3)nc3ccccc23)c(OC)c1	0.9	41.0	0.8	3.3	-6.7	20.5
Cn1nnc(NC(=S)NC(=O)c2ccc(-c3ccc(Br)cc3)o2)n1	1	-0.8	1	-13.9	3.8	58.5*
Nc1ncc(Br)cc1S(=O)(=O)NCCC(=O)Nc1cccc(Cl)c1	1	63.7*	1	10.0	2.5	57.0
Cc1cccc(OCCCCNCc2ccccc2)c1	1.2	89.3*	1.2	24.7	7.8	31.7
CC(=O)Oc1ccc(Cl)cc1/C=C/c1ccc2ccccc2n1	0.8	55.2*	0.8	-9.6	5.1	31.4
COc1ccc(OCC(O)Cn2ccnc2C)cc1 (stereo not drawn)	0.9	67.0*	0.9	-2.5	2.0	-15.4
Cc1cc(C)cc(NS(=O)(=O)c2cnc(Cl)c(Cl)c2)c1	0.9	82.1*	1	12.2	7.1	5.0
Cc1cc(N2CCN(C)CC2)nc2ccc(NC(=S)N3CCCCCC3)cc12	1	22.2	0.8	-39.2	-1.2	19.7
O=C(CCc1ccccc1)Nc1nnc(-c2ccc3c(c2)OCCO3)o1	1	69.7*	1	16.1	-4.1	2.0
CCc1ccc(N2C(=O)Nc3ccccc3C2(O)C(=O)N2CCN(c3ccccn3)CC2)cc1 (stereo not drawn)	1	68.6*	0.9	-2.0	-1.4	13.1
CCCNC(=O)Nc1ccc(NC(C)=O)cc1	0.9	-4.3	0.9	-1.6	3.9	8.6
COC(=O)c1cc(-c2ccc(NC(C)=O)cc2)nc2ccccc12	1	-2.1	1	-16.7	-2.8	-8.1
CC(C)(C)C(=O)N1CCC(O)(CS(=O)(=O)c2ccc(Cl)c(Cl)c2)CC1	0.9	-9.0	1	24.7	4.5	3.7
COc1c(C(=O)Nc2ccc(Cc3ccncc3)cc2)ccc2ccccc12	1	18.0	0.9	33.2	-3.2	68.4*
Brc1cccc(/C=N/Nc2nc(N3CCCCC3)nc(N3CCCCC3)n2)c1	x	51.8*	x	32.9	-28.6	1.5
Oc1ccc(Cn2ccnc2)c2cccnc12	0.7	99.1*	0.9	15.5	4.5	-3.3
